Screening results deposited in PubChem by several laboratories.
The list is not random: actives were taken first. Their share in the collection is about 11%.
Htt clearance: clearance of mutant huntingtin inclusions, primary screen, imaging, HeLa Exon1htt(103Q)mCFP, confocal imaging. aggregate imaging; zero = plate's median compound well. inhibition, % at 1.5 µM. hit rate 0.42% among 47,000;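 active = inhibition of aggregate fluorescence above about 70%, also judged a hit by eye on the cell image, limit read from the data, passing the limit was not always enough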;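 also: cells exposed to compound for three days before fixation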
M1 agonist: M1 muscarinic receptor agonists, primary screen, CHO-M1 cells, Fluo-4 calcium, agonist mode | B-score at 10 µM | hit rate 3% among 64,000 | Muscarinic acetylcholine receptor M1 | AID 626, 2007 | Fluo-4 calcium fluorescence; stronger effect = higher value;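 active = fluorescence rise, raw or as B-score row- and column-corrected plate score, outside the 99.7% band of its plate's samples, either direction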
SF1 activator: activators of human SF-1, primary screen, cell-based, CHO-K1, Gal4-SF-1 LBD, luciferase luminescence; AID 522, 2006; Steroidogenic factor 1 (Homo sapiens), Q13285; activation, % at 10 µM; CHO-K1 Gal4-SF-1 LBD luciferase reporter; % increase over DMSO SF-1-specific signal; hit rate 1.9% among 65,000;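 active = activation above the mean activation of all tested compounds plus 3 SD, cut at about 50% in these data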
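System: CHO-K1 cells with Gal4–hSF-1 LBD chimera plus Gal4-driven luciferase; quantity: 4,000 CHO-K1 cells per well; compound: one dose, 10 µM compound, 1% DMSO; times: 20 h compound treatment, 37 °C; measured by: SteadyLite luciferase luminescence; read-out: percent activation versus DMSO; benchmarks: DMSO and mock-transfected background; replicates: one test per compound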
D1 allo mod: D1 CRE-luciferase signal change, two-sided – cell-based, HEK293 D1, dopamine EC30, D1 allosteric modulator project, primary screen. D(1A) dopamine receptor (Homo sapiens), P21728. dopamine EC30 potentiation; actives deviate in either direction. B-score at 10 µM. hit rate 5.9% among 58,000;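 active = luminescence count or its row- and column-corrected plate score outside the 99.7% band of the plate's sample wells, on either side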
M1 antag: antagonists of rat M1 muscarinic receptor; Muscarinic acetylcholine receptor M1 (Rattus norvegicus), P08482; CHO-M1 cells, Fluo-4 calcium, ACh EC80 antagonist mode; stronger effect = lower value; B-score at 10 µM; hit rate 3.4% among 64,000;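 active = calcium fluorescence response, raw or row-and-column corrected B-score, differing from the plate sample mean either way at a set confidence level, mostly lower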
RORA act: activators of orphan receptor RORA, primary screen, cell-based, luminescence | Nuclear receptor ROR-alpha (Homo sapiens), P35398 | CHO-K1 Gal4-RORA LBD luciferase reporter; percent increase over mock-subtracted basal signal | activation, % at 10 µM | hit rate 1.5% among 65,000 | AID 560, 2006;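 active = activation above the mean of all tested compounds plus 3 SD, cut at about 49% in these data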;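 also: 0% = DMSO-treated RORA cells and 100% = added signal equal to DMSO minus mock-transfected cells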
Target sequence (P35398 whole entry, looked up, the tested form may be a part): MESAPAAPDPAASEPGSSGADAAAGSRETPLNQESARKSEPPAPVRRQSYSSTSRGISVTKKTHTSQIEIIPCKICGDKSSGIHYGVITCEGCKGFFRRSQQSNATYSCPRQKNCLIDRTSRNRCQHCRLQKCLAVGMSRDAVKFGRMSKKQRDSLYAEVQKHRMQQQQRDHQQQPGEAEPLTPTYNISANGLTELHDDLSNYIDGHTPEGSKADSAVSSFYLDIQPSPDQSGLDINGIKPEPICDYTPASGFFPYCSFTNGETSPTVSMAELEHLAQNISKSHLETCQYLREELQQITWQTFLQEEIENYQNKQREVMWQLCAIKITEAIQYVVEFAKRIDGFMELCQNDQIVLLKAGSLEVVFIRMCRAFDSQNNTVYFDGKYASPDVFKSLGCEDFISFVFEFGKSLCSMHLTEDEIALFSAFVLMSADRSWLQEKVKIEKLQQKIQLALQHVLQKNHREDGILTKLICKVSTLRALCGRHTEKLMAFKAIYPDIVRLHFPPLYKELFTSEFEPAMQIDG
M1 antag conf: rat M1 muscarinic receptor antagonists, confirmation, CHO cells, Fluo-4 calcium, duplicate; hit rate 43% among 1,700; calcium response (max-min fluorescence) at 10 µM; ACh EC80 antagonism; stronger effect = lower value; shares compounds with M1 antag; AID 677, 2007;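 active = calcium response below the same-plate mean of wells given acetylcholine alone at its 80%-effect dose, minus 3 SD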;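 also: raw fluorescence intensity difference in arbitrary instrument units and not normalized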
mGluR4 antag: human mGluR4 response to M1 antagonist hits, M1 allosteric modulator project, cell-based, antagonist mode, secondary assay 1; shares compounds with M1 antag; CHO-mGluR4 calcium flux, Fluo-4 fluorescence, glutamate EC80; stronger effect = lower value; fluorescence response (max-min) at 10 µM; hit rate 0.9% among 1,700; AID 678, 2007;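 active = fluorescence response below the plate's average for near-maximal glutamate wells, less 3 SD of those wells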;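 also: raw unnormalized fluorescence span taken in the window right after glutamate addition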
Starred values were filed as active, the others as inactive.

`CCOC(=O)C1CCCN(CC(=O)Nc2c(C(=O)OC)[nH]c3ccccc23)C1` (configuration not stated) gave Htt clearance 13.2, M1 agonist -0.106, SF1 activator 12.8, D1 allo mod 1.35, M1 antag -5.75*, RORA act 9.9, M1 antag conf 552* and mGluR4 antag 147.
For CSc1nc(NCc2ccco2)c2c3c(sc2n1)CN(C)CC3 the results were Htt clearance -67.6, M1 agonist 1.69, SF1 activator 1.6, D1 allo mod -4.05*, M1 antag -2.79*, RORA act -10.5, M1 antag conf 711 and mGluR4 antag 250.
`Cc1occc1-c1nnc(SCC(=O)N(C)CCC#N)n1N` gave Htt clearance 25.9.
Screening O=c1c2ccccc2oc2nc3ccn(Cc4ccncc4)c(=O)c3cc12 returned Htt clearance -54.4.
`Cc1cc(S(=O)(=O)Nc2cccc(O)c2)c(C)s1` gave Htt clearance 5.7, M1 agonist -0.426, SF1 activator -12.6, D1 allo mod -0.443, M1 antag -0.744 and RORA act 9.2.
For COc1ccccc1C1C(C#N)=C(N)Oc2cc(C)n(CCCn3ccnc3)c(=O)c21 (configuration not stated) the results were Htt clearance 25.3, M1 agonist -0.61, SF1 activator -27.5, D1 allo mod -0.108, M1 antag -2.58*, RORA act -5.2, M1 antag conf 379* and mGluR4 antag 201.
Screening Nc1nc(N2CCCCC2)nc2ccccc12 returned Htt clearance -57.5, M1 agonist -0.0687, SF1 activator 6.5, D1 allo mod -1.99, M1 antag -5.88*, RORA act 16.1, M1 antag conf 286* and mGluR4 antag 268.
Cc1ccc(C)c(NC(=O)Cn2nc(C)c3ccccc3c2=O)c1 was read as M1 agonist -1.03, SF1 activator -1.4, D1 allo mod 0.06, M1 antag 0.00715 and RORA act -12.9.
Screening Cc1sc2ncnc(NCC(c3ccco3)N(C)C)c2c1C (configuration not stated) returned Htt clearance -56.2, M1 agonist -0.81, SF1 activator -4.7, D1 allo mod 0.0223, M1 antag -21.4*, RORA act -29.5, M1 antag conf 582 and mGluR4 antag 245.
Screening CCN(CC)CCCNC(=O)c1cn(CCOC)c(=O)c2c1c1ccccc1n2C returned Htt clearance -75.8, M1 agonist -0.216, SF1 activator -2.7, D1 allo mod -0.0151, M1 antag 0.184 and RORA act -9.3.
`CCCn1c(=O)c2c(c3ccccc31)OCC(=O)N2` gave M1 agonist -0.208, SF1 activator 2.1, D1 allo mod 2.16, M1 antag -0.121 and RORA act -19.6.
Screening COc1cccc(CC(=O)NCC2COc3ccccc3O2)c1OC (configuration not stated) returned Htt clearance 14.6, M1 agonist 0.343, SF1 activator -9.9, D1 allo mod 0.288, M1 antag -11.5*, RORA act -4.9, M1 antag conf 701 and mGluR4 antag 230.
O=C(NCc1ccccc1)c1noc2c1CCCC2 was read as M1 agonist -0.607, SF1 activator 11.9, D1 allo mod -0.813, M1 antag -0.0761 and RORA act 37.4.
